# Experimental data: ChEMBL document CHEMBL4118188, “A small diversity library of α-methyl amide analogs of sulindac for probing anticancer structure-activity relationships” (Bioorg Med Chem Lett, 2018); call rule not given here
# Columns and labels:
# [1] = system: HT-29; experiment: Growth inhibition of human HT-29 cells measured after 72 hrs by Celltiter-Glo reagent based assay; type: functional; conditions: HT-29, 72 h
# [2] = system: MDA-MB-231; experiment: Growth inhibition of human MDA-MB-231 cells measured after 96 hrs by Celltiter-Glo reagent based assay; type: functional; conditions: MDA-MB-231, 96 h
# [3] = system: PC-3; experiment: Growth inhibition of human PC3 cells measured after 72 hrs by Celltiter-Glo reagent based assay; type: functional; conditions: PC-3, 72 h
# [4] = Growth inhibition of mouse CPC300 cells measured after 72 hrs by Celltiter-Glo reagent based assay; type: functional
# Outline: (§1)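 Cell line sources: Raji is a Burkitt's lymphoma line (FAB L3); Jurkat E6-1 is an acute T-cell leukemia line; REH is a patient-derived precursor B-cell ALL line expressing only wild-type MLL and wild-type AF4; 697 was established from bone marrow of children with relapsed ALL; CPC300 derives from a mouse model of choroid plexus carcinoma.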
# [5] = system: REH; experiment: Growth inhibition of human REH cells measured after 72 hrs by CellTiter-Glo reagent based assay; type: functional, cell-based; conditions: Homo sapiens, REH, 72 h; read-out: EC50; outline: as §1
# [6] = system: Jurkat E6.1; experiment: Growth inhibition of human Jurkat E6-1 cells measured after 72 hrs by Celltiter-Glo reagent based assay; type: functional, cell-based; conditions: jurkat e6.1; outline: as §1
# [7] = system: 697; experiment: Growth inhibition of human 697 cells after 72 hrs by CellTiter-Glo reagent based assay; type: functional, cell-based; conditions: 697; outline: as §1
# [8] = system: BJ; experiment: Growth inhibition of human BJ cells after 72 hrs by CellTiter-Glo reagent based assay; type: cell-based
# [9] = Growth inhibition of human NALM16 cells measured after 72 hrs by Celltiter-Glo reagent based assay; type: functional
SMILES,CC50 [1] [µM],CC50 [2] [µM],CC50 [3] [µM],other results
CCN(CC)CCN(C)C(=O)C(C)C1=C(C)/C(=C/c2ccc([S+](C)[O-])cc2)c2ccc(F)cc21 (centres undefined),5.83,> 50,29.3,
CC1=C(C(C)C(=O)N(C)CCN(C)C(=O)[C@@H]2CCCN2)c2cc(F)ccc2/C1=C\c1ccc([S+](C)[O-])cc1 (some centres undefined),20.1,> 50,27.9,
CC1=C(C(C)C(=O)NCCN2CCCCC2)c2cc(F)ccc2/C1=C\c1ccc([S+](C)[O-])cc1 (centres undefined),9.67,39.3,36.3,
CC1=C(C(C)C(=O)N(C)CCN(C)C(=O)[C@@H](N)C(C)C)c2cc(F)ccc2/C1=C\c1ccc([S+](C)[O-])cc1 (some centres undefined),26,47.6,28.8,
CC1=C(C(C)C(=O)N(CCCNC(C)C)C(C)C)c2cc(F)ccc2/C1=C\c1ccc([S+](C)[O-])cc1 (centres undefined),7.13,23,15.7,
CC1=C(C(C)C(=O)NCc2ccco2)c2cc(F)ccc2/C1=C\c1ccc([S+](C)[O-])cc1 (centres undefined),> 50,> 50,> 50,
CCN(CC)CCN(CC)C(=O)C(C)C1=C(C)/C(=C/c2ccc(SC)cc2)c2ccc(F)cc21 (centres undefined),2.31,5.98,6.59,
CNCCN(C)C(=O)C(C)C1=C(C)/C(=C/c2ccc(SC)cc2)c2ccc(F)cc21 (centres undefined),1.31,3.21,4.06,
CCNCCN(CC)C(=O)C(C)C1=C(C)/C(=C/c2ccc([S+](C)[O-])cc2)c2ccc(F)cc21 (centres undefined),9.99,27.9,26.3,
CCNCCCN(CC)C(=O)C(C)C1=C(C)/C(=C/c2ccc(SC)cc2)c2ccc(F)cc21 (centres undefined),2.01,3.97,4.6,
CCNCCN(CC)C(=O)C(C)C1=C(C)/C(=C/c2ccc(SC)cc2)c2ccc(F)cc21 (centres undefined),1.3,2.51,3.26,
CCN(CC)CCNC(=O)C(C)C1=C(C)/C(=C/c2ccc([S+](C)[O-])cc2)c2ccc(F)cc21 (centres undefined),11.1,36.6,40,
"CSc1ccc(/C=C2/C(C)=C(C(C)C(=O)N(C)CCN(C)C(=O)C3CCCN3)c3cc(F)ccc32)cc1 (single isomer, unassigned)",2.06,3.99,5.21,
CC1=C(C(C)C(=O)N2CCC(N3CCCCC3)CC2)c2cc(F)ccc2/C1=C\c1ccc([S+](C)[O-])cc1 (centres undefined),48.4,> 50,> 50,
CC1=C(C(C)C(=O)N2CCN(CCCN(C)C)CC2)c2cc(F)ccc2/C1=C\c1ccc([S+](C)[O-])cc1 (centres undefined),32,> 50,> 50,
CSc1ccc(/C=C2/C(C)=C(C(C)C(=O)NCc3ccccc3)c3cc(F)ccc32)cc1 (centres undefined),22.9,> 50,> 50,
CC1=C(C(C)C(=O)N(CCNC(C)C)C(C)C)c2cc(F)ccc2/C1=C\c1ccc([S+](C)[O-])cc1 (centres undefined),8.06,21.3,15.2,
CCN1CCC[C@H]1CNC(=O)C(C)C1=C(C)/C(=C/c2ccc([S+](C)[O-])cc2)c2ccc(F)cc21 (some centres undefined),9.35,24.9,41.5,
CSc1ccc(/C=C2/C(C)=C(C(C)C(=O)N3CCC[C@H]3CN3CCCC3)c3cc(F)ccc32)cc1 (some centres undefined),0.84,3.57,3.93,EC50 [4]: Not Active; EC50 [5]: 11 µM; EC50 [6]: Not Active; EC50 [7]: Not Active; EC50 [8]: > 7.57 µM; EC50 [9]: Not Active
CCNCCCN(CC)C(=O)C(C)C1=C(C)/C(=C/c2ccc([S+](C)[O-])cc2)c2ccc(F)cc21 (centres undefined),6.98,25.6,24.8,
CNCCCN(C)C(=O)C(C)C1=C(C)/C(=C/c2ccc(SC)cc2)c2ccc(F)cc21 (centres undefined),1.98,3.83,4.96,
COC(=O)[C@@H](Cc1c[nH]cn1)NC(=O)C(C)C1=C(C)/C(=C/c2ccc(SC)cc2)c2ccc(F)cc21 (some centres undefined),10.7,15,16.8,
CC1=C(C(C)C(=O)N(C)CCN(C)C)c2cc(F)ccc2/C1=C\c1ccc([S+](C)[O-])cc1 (centres undefined),11.8,> 50,44.6,
COc1cc(/C=C2/C(C)=C(C(C)C(=O)NCc3ccco3)c3cc(F)ccc32)cc(OC)c1OC (centres undefined),2.88,5.51,3.88,
CC1=C(C(C)C(=O)N2CCC[C@H]2CN2CCCC2)c2cc(F)ccc2/C1=C\c1ccc([S+](C)[O-])cc1 (some centres undefined),7.82,32,24.4,
CSc1ccc(/C=C2/C(C)=C(CC(=O)NCCN(C)C)c3cc(F)ccc32)cc1,0.65,2.67,3.12,

SMILES,CC50 [1] [µM],CC50 [2] [µM],CC50 [3] [µM],other results
COc1cc(/C=C2/C(C)=C(C(C)C(=O)N3CCN(CCCN(C)C)CC3)c3cc(F)ccc32)cc(OC)c1OC (centres undefined),3.69,7.34,9.61,
CCN(CC)CCN(CC)C(=O)C(C)C1=C(C)/C(=C/c2ccc([S+](C)[O-])cc2)c2ccc(F)cc21 (centres undefined),4.45,23.5,19.7,
CCN(CC)CCCNC(=O)C(C)C1=C(C)/C(=C/c2ccc([S+](C)[O-])cc2)c2ccc(F)cc21 (centres undefined),15.5,> 50,> 50,
CSc1ccc(/C=C2/C(C)=C(C(C)C(=O)NCCN3CCCCC3)c3cc(F)ccc32)cc1 (centres undefined),2.03,5.32,5.06,
CC1=C(C(C)C(=O)NCCN(C)C)c2cc(F)ccc2/C1=C\c1ccc([S+](C)[O-])cc1 (centres undefined),12.7,> 50,> 50,
CC1=C(C(C)C(=O)NCCN2CCCC2)c2cc(F)ccc2/C1=C\c1ccc([S+](C)[O-])cc1 (centres undefined),13.7,39.2,31.9,
CCN1CCC[C@H]1CNC(=O)C(C)C1=C(C)/C(=C/c2ccc(SC)cc2)c2ccc(F)cc21 (some centres undefined),1.1,3.49,4.24,
CC1=C(C(C)C(=O)NCCN2CCNCC2)c2cc(F)ccc2/C1=C\c1ccc([S+](C)[O-])cc1 (centres undefined),> 50,> 50,> 50,
CCN(CCN(C)C)C(=O)C(C)C1=C(C)/C(=C/c2ccc([S+](C)[O-])cc2)c2ccc(F)cc21 (centres undefined),9.51,32,28.1,
CSc1ccc(/C=C2/C(C)=C(C(C)C(=O)NCCCN(C)C)c3cc(F)ccc32)cc1 (centres undefined),2.58,6.42,7.24,
CSc1ccc(/C=C2/C(C)=C(C(C)C(=O)N3CCN(CCCN(C)C)CC3)c3cc(F)ccc32)cc1 (centres undefined),1.5,3.06,4.14,
CC1=C(C(C)C(=O)NCc2ccccc2)c2cc(F)ccc2/C1=C\c1ccc([S+](C)[O-])cc1 (centres undefined),17.2,26,15.7,
CSc1ccc(/C=C2/C(C)=C(C(C)C(=O)N(C)CCN(C)C)c3cc(F)ccc32)cc1 (centres undefined),1.43,3.66,5.55,
CSc1ccc(/C=C2/C(C)=C(C(C)C(=O)N(C)CCN(C)C(=O)[C@@H](N)C(C)C)c3cc(F)ccc32)cc1 (some centres undefined),2.22,3.86,4.83,
COC(=O)[C@H](Cc1c[nH]cn1)NC(=O)C(C)C1=C(C)/C(=C/c2ccc(SC)cc2)c2ccc(F)cc21 (some centres undefined),6.62,12.7,14.4,
CCN(CC)CCN(C)C(=O)C(C)C1=C(C)/C(=C/c2ccc(SC)cc2)c2ccc(F)cc21 (centres undefined),2.22,6.71,7.27,
CSc1ccc(/C=C2/C(C)=C(C(C)C(=O)N3CCC(N4CCCCC4)CC3)c3cc(F)ccc32)cc1 (centres undefined),1.89,4.3,4.36,
CNCCCN(C)C(=O)C(C)C1=C(C)/C(=C/c2ccc([S+](C)[O-])cc2)c2ccc(F)cc21 (centres undefined),10.5,36.8,33.7,
COC(=O)[C@H](Cc1c[nH]cn1)NC(=O)C(C)C1=C(C)/C(=C/c2ccc([S+](C)[O-])cc2)c2ccc(F)cc21 (some centres undefined),> 50,> 50,> 50,
CC1=C(C(C)C(=O)NCCCN(C)C)c2cc(F)ccc2/C1=C\c1ccc([S+](C)[O-])cc1 (centres undefined),22.5,> 50,> 50,
CC1=C(C(C)C(=O)N2CCN(c3ccncc3)CC2)c2cc(F)ccc2/C1=C\c1ccc([S+](C)[O-])cc1 (centres undefined),4.99,19.6,10.5,
CC1=C(C(C)C(=O)N(C)CCCN(C)C)c2cc(F)ccc2/C1=C\c1ccc([S+](C)[O-])cc1 (centres undefined),16.6,> 50,> 50,
CSc1ccc(/C=C2/C(C)=C(C(C)C(=O)NCc3ccco3)c3cc(F)ccc32)cc1 (centres undefined),11.2,26.1,23.5,
CNCCN(C)C(=O)C(C)C1=C(C)/C(=C/c2ccc([S+](C)[O-])cc2)c2ccc(F)cc21 (centres undefined),10.7,> 50,27.9,
CC1=C(C(C)C(=O)N2CCN(CCN(C)C)CC2)c2cc(F)ccc2/C1=C\c1ccc([S+](C)[O-])cc1 (centres undefined),38.4,> 50,50,
